From PubChem
Sampled rows, rich in hits. Any-hit rate of the full collection: about 0.94%.
Fh CTSL1 inh – cathepsin L1 inhibition, PFM18AAP counter-screen. recombinant F. hepatica cathepsin L1, Z-Leu-Arg-MCA fluorescence. inhibition, % at 5.96 µM. actives 0.49% (n = 300,000);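 active = inhibition above the mean of all tested compounds plus 3 SD, set per screening campaign, cut at about 17% in these data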
PKA-R2B activ – activates the human PKA-R2B holoenzyme complex; P22694+P31323; PKA-R2B holoenzyme dissociation, Cy5-IP20 fluorescence polarization; R2B truncated from residue 108, S112A mutant; 0% DMSO only, 100% 113 µM cGMP; activation, % at 11.4 µM; actives 0.079% (n = 340,000); AID 504700;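 active = activation above a cutoff set at the mean over all compounds plus 3 SD, cut at about 18% in these data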;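 also: higher means more holoenzyme dissociation and a rise in polarization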
aDG glyco act – increases alpha dystroglycan glycosylation; Pro5-aDG cells, alpha-DG glycosylation AlphaScreen (IIH6); 0% Pro5, 100% B10-LARGE cell signal; actives 0.22% (n = 360,000); activation, % at 10 µM;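 active = activation of at least 8% versus controls, or a plate z-score of at least 8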;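 also: Pro5 are CHO cells carrying HIG-tagged alpha-DG that lacks glycosylation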
UCH37 inh – blocks the human deubiquitinase UCH37 | purified proteasome/UCH37, Ub-AMC cleavage fluorescence | inhibition, % (test concentration not listed) | actives 0.33% (n = 330,000) | AID 588478 | Q9Y5K5;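 active = mean inhibition over replicate wells above about 20%, limit read from the data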
Target sequence (Q9Y5K5 whole entry, looked up): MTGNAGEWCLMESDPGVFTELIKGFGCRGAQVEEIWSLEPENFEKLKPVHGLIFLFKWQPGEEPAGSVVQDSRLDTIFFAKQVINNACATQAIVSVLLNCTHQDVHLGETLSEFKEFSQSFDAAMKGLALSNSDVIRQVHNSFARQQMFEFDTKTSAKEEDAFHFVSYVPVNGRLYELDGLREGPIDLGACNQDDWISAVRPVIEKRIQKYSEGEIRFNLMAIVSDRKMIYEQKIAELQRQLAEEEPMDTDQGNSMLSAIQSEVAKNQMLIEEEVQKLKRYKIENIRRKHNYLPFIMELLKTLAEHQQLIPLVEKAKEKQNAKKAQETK
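System: Proteasome-associated human UCH37 deubiquitinase; Input: 0.15 nM proteasome in added enzyme buffer; Also added: Ub-AMC substrate from 1 µM stock; Incubation: 30 min compound-proteasome preincubation then 25 min substrate reaction, room temperature; Detection: fluorescence, ex 355 nm, em 460 nm; Read-out: % inhibition of Ub-AMC cleavage fluorescence; Benchmarks: no-proteasome and no-compound wells.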
PKA-R1A activ – activates the PKA-R1A holoenzyme complex; P00514+P68181; PKA-R1A dissociation, Cy5-IP20 fluorescence polarization; scaled: DMSO 0%, 113 µM cGMP 100%; activation, % at 11.4 µM; actives 0.083% (n = 340,000);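 active = percent activation above the mean of all tested compounds plus 3 SD, cut at about 19% in these data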;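 also: higher means more PKAc released from R1A so a rise in polarization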
aDG glyco conf – alpha-DG glycosylation activation, confirmation; actives 17% (n = 600); activation, % at 10 µM (by protocol); shares compounds with aDG glyco act; Pro5-aDG cells, IIH6 AlphaLISA; scaled to LARGE-overexpressing B10 cells as 100%;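 active = activation of at least 7% in one or more replicates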;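 also: cells exposed to compound for two days before detection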
Hits are given with their value; n = inactive; x = no result given.

SMILES	Fh CTSL1 inh	PKA-R2B activ	aDG glyco act	UCH37 inh	PKA-R1A activ	aDG glyco conf
O=C(CC1SC(=Nc2ccccc2)N(CCO)C1=O)Nc1ccccc1 (centres undefined)	n	n	n	n	n	x
Cc1ccc(C(=O)NN=Cc2sc(=O)n(Cc3cccc(C(=O)O)c3)c2Cl)cc1	x	x	x	n	x	x
N=C1/C(=C\c2ccc(SCc3ccccc3)o2)C(=O)N=C2SC(CC(=O)N3CCOCC3)=NN12	n	n	n	n	n	x
Cc1cc(C)n(CCNC(=O)[C@H]2O[C@@H](n3ccc(=O)[nH]c3=O)[C@H](O)[C@@H]2O)n1	x	x	21	x	x	n
CCCCCCn1cnc2c(c1=O)c1nc3ccccc3nc1n2N=Cc1ccco1	x	x	x	n	x	x
CC(=O)Nc1ccc(NC(=O)CSCCc2ccccn2)cc1	n	n	4.5	n	n	n
COc1cc(NC(=O)CNC(=O)Cn2c(C)cc3ccccc3c2=O)cc(OC)c1OC	n	n	3.3	n	n	n
CCC(=NNC(=O)C1CCCC1)c1ccc(Br)cc1	x	x	x	n	x	x
NS(=O)(=O)c1ccc(CCNCc2cc(Br)ccc2OCc2ccccc2F)cc1	n	n	7.6	n	n	n
CC(C)C(NC(=O)OCc1ccccc1)C(=O)NC(Cc1ccc(O)cc1)C(=O)O (centres undefined)	n	n	n	n	n	x
CCOC(=O)c1c(C)[nH]c(C(=O)COC(=O)CNC(=O)c2ccccc2Cl)c1C	n	n	n	n	n	x
CCC(=O)NN=Cc1ccc(-c2ccc(Cl)cc2)o1	x	x	x	n	x	x
S=C(NN=Cc1ccc(Cl)c(Cl)c1)Nc1ccccc1Cl	x	x	x	n	x	x
O=C(ON=C1CCCCC1c1ccc([N+](=O)[O-])cc1[N+](=O)[O-])c1c(F)cccc1F (centres undefined)	x	x	x	n	x	x
Cc1cccc(C)c1OCc1cc(C(=O)N2CCC(c3ccncc3)CC2)no1	n	n	6.2	n	n	n
CN(C)C=Nc1ncnc2c1cnn2-c1ccc(C(F)(F)F)cn1	x	x	x	n	x	x
COC(=O)c1scc(C)c1NN=C(C)c1ccc(F)cc1F	x	x	x	n	x	x
COc1cccc(CN(C)C(=O)c2cccc(S(=O)(=O)N3CCN(c4ccccc4)CC3)c2)c1OC	x	n	n	n	n	x
O=C(c1cc(COc2c(F)cccc2F)on1)N1CCC(c2ccncc2)CC1	n	n	9.2	n	n	n
Nc1cc2c3ccccc3ccc2c2ccccc12	x	n	4.7	n	n	n
CN1CCN(c2ccccc2NC(=O)c2ccc(F)cc2)CC1	n	n	n	n	n	x
O=[N+]([O-])c1ccc(S(=O)(=O)NN=Cc2cccs2)cc1	x	x	x	n	x	x
COc1cc(NC(=S)N2CCN(S(=O)(=O)c3ccc(F)cc3)CC2)cc(OC)c1	x	n	14	n	n	n
COc1ccc(/C=C(\NC(=O)c2ccccc2)C(=O)N2CCN(C)CC2)cc1OC	n	n	n	n	n	x
O=[N+]([O-])c1cccc(C=NNC2=NS(=O)(=O)c3ccccc32)c1	x	x	x	n	x	x
SMILES	Fh CTSL1 inh	PKA-R2B activ	aDG glyco act	UCH37 inh	PKA-R1A activ	aDG glyco conf
CCN1CCc2c(sc(NC(=O)c3ccc(S(=O)(=O)N4CCCC4)cc3)c2C(=O)NC)C1	n	n	47	n	n	n
COc1ccc(CCNC(=O)c2ccc([N+](=O)[O-])cc2)cc1	n	n	n	n	n	x
FC(F)Oc1ccc(NC(=S)NC23CC4CC(CC(C4)C2)C3)cc1	n	n	2.0	n	n	n
Cc1ccc(O)c(C=NNC(=O)Cc2ccc(Cl)cc2)c1	x	x	x	n	x	x
COC(=O)[C@@]1(C)[C@H]2C(=O)N(Cc3ccccc3)C(=O)[C@H]2[C@H]2CN=C(SCc3ccc(C#N)cc3)N21	x	n	5.6	n	n	n
C[C@H](CO)N1C[C@H](C)[C@@H](CN(C)S(=O)(=O)c2ccccc2)OCCCC[C@H](C)Oc2ccc(NC(=O)CCC(F)(F)F)cc2C1=O	x	n	3.4	x	n	n
C=CCOc1ccc(CN(C)c2ccc(S(=O)(=O)N3CCN(C)CC3)cc2[N+](=O)[O-])cc1	x	n	n	n	n	x
CN1CCN(S(=O)(=O)c2ccc(N(C)Cc3ccc(C(F)(F)F)cc3)c([N+](=O)[O-])c2)CC1	x	n	5.8	n	n	n
CCOC(=O)C(/C(N)=N/C(=O)Nc1ccccc1)=C(\C)O	n	n	2.9	n	n	n
CCc1cc(C(=O)c2ccc(C)cc2)c(NC(=O)CCl)s1	n	n	10	n	n	n
COc1cccc(C=NNC(=O)c2c(-c3ccccc3)noc2C)c1OC	x	x	x	n	x	x
CCn1cc(C(=O)NCCCN2CCCC(C)C2)c(=O)c2cc(S(=O)(=O)N3CCc4ccccc4C3)ccc21 (centres undefined)	n	n	n	n	n	x
O=C(CSc1nc2ccccc2o1)NN=Cc1ccccc1C(=O)O	x	x	x	n	x	x
Nc1nnc(-c2ccc([N+](=O)[O-])o2)s1	x	n	7.9	n	n	4.0
Oc1ccc(C[C@H]2CNC(=S)N2CC2CCCN2C[C@H](Cc2ccc(O)cc2)N2C[C@H](Cc3ccccc3)N(CC3CCCCC3)C2=S)cc1 (some centres undefined)	x	n	8.9	x	n	n
CC(CC1CC(COCC(C)C)OC1=O)=NNC(N)=S (centres undefined)	x	x	x	n	x	x
CCOC(=O)/C(=C\c1ccc(C)cc1)NC(=O)c1ccccc1	n	n	n	n	n	x
CCN(CC)CCn1c(=N)n(CC(=O)c2ccc(C)cc2)c2ccccc21	n	n	3.8	n	n	11
O=C(CC1SC(=Nc2ccccc2)N(CCc2ccccn2)C1=O)Nc1ccc(F)cc1 (centres undefined)	n	n	11	n	n	n
CCN(CC(=O)NC(C)(C)C)C(=O)COc1c(Cl)cc(Cl)c2ccc(C)nc12	n	n	n	x	n	x
O=C(NCC1CCCO1)C1CCN(C2CCN(C(=O)CC3CCCC3)CC2)CC1 (centres undefined)	n	n	3.7	n	n	n
CC(=NNC(=O)c1ccc(NS(=O)(=O)c2cccs2)cc1)c1ccc2c(c1)OCO2	x	x	x	n	x	x
Nc1nc(-c2c[nH]c3ccccc23)cs1	n	n	9.1	n	n	n
Cc1ccc(C=NN2CCN(C3c4ccccc4-c4ccccc43)CC2)s1	x	x	x	n	x	x
CC(=O)N1CCCc2cc(S(=O)(=O)N3CCC(C)CC3)ccc21	n	n	23	n	n	n
SMILES	Fh CTSL1 inh	PKA-R2B activ	aDG glyco act	UCH37 inh	PKA-R1A activ	aDG glyco conf
OC1(c2ccc(OC(F)F)cc2)CSC(=Nc2cccnc2)N1C1CC1 (centres undefined)	n	n	6.9	n	n	n
CC(=O)c1c(C)[nH]c(C(=O)OCc2ccc(Br)cc2)c1C	n	n	9.0	n	n	n
CNc1nc(-c2c[nH]c3ccccc23)cs1	n	n	11	n	n	7.9
Cc1cc(C)nc(N=c2ssnc2Cl)c1	x	x	x	n	x	x
O=C(Nc1ccccc1Cl)C1C(c2ccccc2)C1(Cl)Cl (centres undefined)	n	n	6.2	n	n	n
O=C(CN1C(=O)c2ccccc2S1(=O)=O)NCCSCc1ccco1	n	n	80	n	n	n
Cc1ccc(C)c(CN2C(=O)CSc3ccc(C(=O)NCCN4CCOCC4)cc32)c1	n	n	n	n	n	x
CN1CC(=O)N(CC(=O)Nc2ccc(Cl)c(C(F)(F)F)c2)C1=O	n	n	5.9	n	n	n
Cc1ccc(S(=O)(=O)NN=Cc2cccc(OC3CSC3)c2)cc1	x	x	x	n	x	x
